# Compound activity from PubChem BioAssay.
# MrgX1 antagonist: blocks BAM8-22 activation of human MrgX1 receptor. Q96LB2. MRGX1-HEK293 calcium flux, Fluo-4, BAM8-22 antagonism; active compounds read low. B-score at 10 µM. hit rate 1.3% among 310,000. AID 588676;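 active means calcium-response B-score plate-corrected more than 3 library SD below zero, starting fluorescence within 5 deviations, no agonist response on first addition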;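 further: peak minus trough fluorescence over baseline after final BAM8-22 challenge near maximal dose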
# Target sequence (Q96LB2 whole entry, looked up): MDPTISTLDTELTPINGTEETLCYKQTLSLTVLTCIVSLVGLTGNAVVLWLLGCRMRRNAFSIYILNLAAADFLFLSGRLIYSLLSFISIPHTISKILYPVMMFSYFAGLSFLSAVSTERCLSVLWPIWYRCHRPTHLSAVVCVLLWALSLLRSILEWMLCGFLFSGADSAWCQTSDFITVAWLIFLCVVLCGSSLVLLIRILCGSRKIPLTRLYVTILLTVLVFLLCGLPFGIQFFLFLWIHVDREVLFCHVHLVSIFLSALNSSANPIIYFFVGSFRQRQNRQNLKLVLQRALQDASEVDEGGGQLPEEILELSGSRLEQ
# RGS4 pot: RGS4 potentiation or activation; HEK293 M3R/inducible RGS4, carbachol calcium flux Fluo4; active compounds read low; B-score at 10 µM; hit rate 0.92% among 310,000;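 active means B-score of the integrated calcium signal more than 4 SD below the library mean, with starting fluorescence not abnormally high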;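 further: negative B-score means reduced calcium response which marks RGS4 activation or potentiation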
#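 Material: M3R-expressing HEK293 line, RGS4 induced by doxycycline | Schedule: Overnight RGS4 induction, 30 min dye load 37 °C, 20 min compound RT | Measured by: Fluo4 fluorescence kinetic imaging of calcium | Read-out: Integrated calcium ratio converted to B score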
# MrgX1 allo act: human MrgX1 positive allosteric modulation, primary screen. Q96LB2. MrgX1-HEK293, Fluo-4 calcium flux, FDSS; active compounds read high. B-score at 10 µM. hit rate 0.63% among 310,000;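 active means plate-corrected calcium response at least 3 library SD above typical, normal starting fluorescence, not activating the receptor alone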;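 further: compound read alongside a low EC10 to EC30 dose of BAM8-22 agonist; peak minus trough fluorescence over baseline measured at the second addition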
# MrgX1 ag: activates human MrgX1 receptor signaling; Q96LB2; MrgX1-HEK293 cells, Fluo-4 calcium fluorescence, agonist mode; active compounds read high; B-score at 10 µM; hit rate 0.44% among 310,000; AID 588627;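 active means calcium response B-score plate-corrected fluorescence ratio at least 3 library SD, with starting fluorescence B-score inside 5 SD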
#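 Material – MrgX1-expressing HEK293 cells · Input – 15,000 cells seeded per well · Dosing – compound as first of three additions · Times – overnight seeding, then 1 h dark dye loading · Measured by – kinetic Fluo-4 NW fluorescence of intracellular calcium · Read-out – B-scored fluorescence response ratio · Benchmarks – positive and negative control wells on each plate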
# RGS4 inh: inhibitors of human RGS4 | HEK293 M3R/RGS4 inducible, Fluo-4 calcium flux; active compounds read high; triggered by carbachol at its EC20 | B-score at 10 µM | hit rate 0.45% among 310,000 | AID 463165;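 active means B-score, a plate-corrected calcium signal, over three deviations above library mean, with baseline fluorescence within five deviations of library mean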;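 further: RGS4 expression induced by doxycycline in cells with stable M3 receptor; B-score is computed from the integrated fluorescence ratio over baseline after carbachol; higher B-score means a larger calcium signal and so more RGS4 inhibition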
# Target sequence (P49798 whole entry, looked up): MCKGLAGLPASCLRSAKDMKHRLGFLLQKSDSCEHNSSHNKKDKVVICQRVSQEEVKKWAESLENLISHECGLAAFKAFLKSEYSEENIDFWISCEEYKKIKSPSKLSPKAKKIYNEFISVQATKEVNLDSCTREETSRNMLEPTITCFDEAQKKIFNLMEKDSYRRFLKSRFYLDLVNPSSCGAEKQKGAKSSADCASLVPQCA
# * marks the source's active call; other numbers are inactive results; i = inactive; . = no result shown. This is a sample that favours compounds with a hit; in the whole collection about 3.5% have one here.
SMILES,MrgX1 antagonist,RGS4 pot,MrgX1 allo act,MrgX1 ag,RGS4 inh
CC(=O)Nc1ccc(S(=O)(=O)N2CCC(C(=O)N[C@@H](C)C(=O)NC3CCCC3)CC2)cc1,i,i,i,i,i
Fc1ccccc1N1CCN(c2cnc3ccccc3n2)CC1,i,i,i,i,i
Nc1[nH]c2cc([N+](=O)[O-])ccc2c1-c1ccccn1,-7.6*,i,i,i,i
CCOC(=O)N1CCN(S(=O)(=O)c2ccc(C(=O)N(CCCN(C)C)c3nc4ccc(Cl)cc4s3)cc2)CC1,i,i,i,i,i
O=C(CN1c2ccccc2S(=O)(=O)c2ccccc21)NCc1ccc(F)cc1,i,i,i,i,i
CCOc1ccc(/C=C/C(=O)c2c(O)cc(C)oc2=O)cc1,i,i,i,i,i
COC(=O)c1c(NC(=S)Nc2ccc(F)cc2[N+](=O)[O-])sc2c1CCCCC2,i,i,8.9*,i,i
COc1ccc(-c2nc3ccccn3c2NC2CCCCC2)cc1SC1CCCCC1,i,-7.9*,i,i,i
O=C(NCCN1CCCCC1)c1ccc(F)cc1Cl,i,i,i,i,i
COc1cccc(Cn2cc(N)cn2)c1,i,i,i,i,i
CC(=O)c1cccc(CN(C)CC2CCCN(CCc3ccccc3C)C2)c1 (configuration not stated),i,-7*,i,i,i
CCCCCCCCCCCCCCCC[N+](C)(C)CC,-5.3*,i,i,i,i
COc1ccc(NS(=O)(=O)c2cccc(C(=O)NNC(=O)CNC(=O)c3ccco3)c2)cc1,i,i,i,i,i
Nc1nc(C23CC4CC(CC(Cl)(C4)C2)C3)cs1,i,i,i,i,i
Cc1nc(-c2ccc(C(=O)Nc3cccc(Br)c3)cc2)cs1,i,i,i,i,i
CCC(C)(C)NC(=O)CN(Cc1ccccc1)C(=O)CCC(=O)Nc1nccs1,i,i,i,i,i
CCC(C)N(CCNC(=O)CC1Oc2ccc(C)cc2NC1=O)C1CCCCC1 (configuration not stated),i,-7.3*,i,i,i
COc1ccc(CCNC(=O)c2ccc(CN3CCC(Cc4ccccc4)CC3)cc2)cc1OC,-5.2*,i,i,i,i
Cc1cc(/C=N\NC(=O)CC(=O)NC2CCCCC2)c(C)n1-c1cccc(Cl)c1Cl,-6.3*,i,i,i,i
CC(C)c1c(C(=O)N/N=C/c2ccsc2)nnn1-c1nonc1N,i,i,i,i,i
CCOC(=O)C(CC)(CCC(=O)O)c1csc(Nc2ccc(C)cc2)n1 (configuration not stated),-7.4*,i,i,i,i
CC1CCC(C(C)C)C(OC(=O)Cn2c(-c3ccc(F)cc3)[n+](C)c3ccccc32)C1 (configuration not stated),-5.8*,.,i,i,.
CS(=O)(=O)n1nc(OC(=O)c2cc(Br)ccc2Cl)cc1N,i,i,i,i,i
Brc1ccccc1C1CC(c2ccccc2)=Nc2ccccc2N1 (configuration not stated),i,i,i,i,i
O=c1c2c3c(sc2ncn1/N=C/c1ccc([N+](=O)[O-])o1)CCCC3,i,i,i,i,5.2*
SMILES,MrgX1 antagonist,RGS4 pot,MrgX1 allo act,MrgX1 ag,RGS4 inh
Cc1ccc(C(=O)Nc2ccccc2[N+](=O)[O-])cc1S(=O)(=O)N1CCOCC1,i,i,8*,i,i
O=C(Nc1ccc(Cl)c(Cl)c1)Nc1ccc(Br)cc1F,-5.2*,i,i,i,i
COc1ccc(-c2nn(-c3ccccc3)cc2/C=N/NC(=O)c2ccc(Br)o2)cc1,i,-8.1*,i,i,i
Cc1ccc(S(=O)(=O)N2[C@@H](c3ccccc3F)C(C(=O)O)=CC[C@H]2c2cccc(Cl)c2)cc1,i,.,11*,i,.
Cc1cc(-n2c(C)cc(C(=O)CSc3nc4ccccc4c(=O)n3Cc3ccco3)c2C)no1,-6.3*,i,i,i,i
O=C(N/N=C/C(Br)=C/c1ccccc1)c1ccccc1F,i,i,7*,i,i
Brc1ccccc1OCCCOc1cccc2cccnc12,i,i,i,i,i
CCOC(=O)c1c(CSc2ccc(CC)cc2)oc2ccc(O)c(CN(C)C)c12,-5.9*,i,i,i,i
O=C(CCn1c(=O)c2cccn2c2ccccc21)Nc1ccc(F)cc1,i,i,i,i,i
CCOc1ccc(-c2nn(-c3ccccc3)cc2/C=C2\SC(=S)N(C3CCS(=O)(=O)C3)C2=O)cc1 (configuration not stated),i,-8.3*,i,i,i
CCCCCCCCCCCC(=O)NC(C(=O)OCC)C(O)c1cccc([N+](=O)[O-])c1 (configuration not stated),i,i,i,i,i
CCN(CC)S(=O)(=O)c1ccc2c(c1)nc(CCC(=O)OCC(=O)Nc1cc(Cl)cc(Cl)c1)n2C,i,i,i,i,i
CN(CCCN1CCCCC1)C(=O)c1cc(COc2ccc(F)cc2F)on1,-7.3*,i,i,i,i
S=c1[nH]cnc2scc(-c3ccc(Cl)cc3)c12,i,i,i,i,i
COc1cc(/C=C2/C(=N)N3C=CSC3=NC2=O)ccc1OCCCOc1ccccc1C,i,i,i,i,i
CC(C)(C)c1ccc(C(=O)NCC(=O)OCc2ccc([N+](=O)[O-])cc2)cc1,i,i,i,i,i
CCOC(=O)C1CCCN(C(=O)c2ccc(C)c([N+](=O)[O-])c2)C1 (configuration not stated),i,-8.6*,i,i,i
COC(=O)C(C(=O)OC)C(C[N+](=O)[O-])c1ccc(OC)c(OC)c1 (configuration not stated),i,i,i,i,i
Cc1ccc(N=Cc2cc(Cl)cc(Cl)c2O)nc1,i,i,7.6*,i,i
CC1CCC(C(C)C)C(OP(=O)(c2ccc(N(C)C)cc2)C(O)c2cccnc2)C1 (configuration not stated),-8.7*,i,i,i,i
O=C(NCc1ccccn1)c1nc(Cn2cc([N+](=O)[O-])cn2)no1,i,i,i,i,i
COc1ccc(/C=C2/SC(=S)N(CCC(=O)O)C2=O)cc1,i,i,i,31*,i
CCOC(=O)/C(C#N)=C(C)/C=C1\Sc2ccccc2N1CC,-5.4*,i,i,i,i
CC(=O)NN1C(=O)/C(=C\c2ccccc2)SC1=S,i,i,9.5*,i,i
Cc1c(N=Cc2cccnc2)c(=O)n(-c2ccccc2)n1C,i,i,i,i,i
O=C(N/N=C/c1ccc2cccc(OCc3ccccc3)c2n1)c1ccc(Br)cc1,i,-10*,i,i,i
